Reference: ChEMBL document CHEMBL3611971, “Multifunctional novel Diallyl disulfide (DADS) derivatives with β-amyloid-reducing, cholinergic, antioxidant and metal chelating properties for the treatment of Alzheimer's disease” (Bioorg Med Chem, 2015)
pIC50: −log10 of the molar value.

Legend:
[1] = target: Amyloid-beta precursor protein (Homo sapiens) (UniProt P05067); conditions: at 25 µM
[2] = target: Acetylcholinesterase (Electrophorus electricus, UniProt O42275); assay: Inhibition of electric eel AChE using DTNB as substrate incubated for 5 mins prior to substrate addition measured after 2 mins by Ellman's method
Sequence of Acetylcholinesterase (O42275 whole entry): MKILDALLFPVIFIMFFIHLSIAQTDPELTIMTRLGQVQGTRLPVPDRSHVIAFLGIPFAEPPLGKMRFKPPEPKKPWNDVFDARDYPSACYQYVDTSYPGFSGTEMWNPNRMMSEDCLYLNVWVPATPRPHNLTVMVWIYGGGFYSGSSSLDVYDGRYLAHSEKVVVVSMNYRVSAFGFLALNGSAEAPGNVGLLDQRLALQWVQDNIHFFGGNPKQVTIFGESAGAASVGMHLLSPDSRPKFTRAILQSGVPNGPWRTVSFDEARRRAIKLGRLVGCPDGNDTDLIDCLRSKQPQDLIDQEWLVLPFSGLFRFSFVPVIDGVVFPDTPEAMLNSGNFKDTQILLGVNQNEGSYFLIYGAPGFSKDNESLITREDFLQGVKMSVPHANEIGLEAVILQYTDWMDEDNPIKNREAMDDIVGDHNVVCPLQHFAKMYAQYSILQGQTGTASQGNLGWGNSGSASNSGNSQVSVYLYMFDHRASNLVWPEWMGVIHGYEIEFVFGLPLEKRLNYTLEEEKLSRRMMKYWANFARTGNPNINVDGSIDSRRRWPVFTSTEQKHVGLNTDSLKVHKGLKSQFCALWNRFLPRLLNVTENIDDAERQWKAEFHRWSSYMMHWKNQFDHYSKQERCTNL

[3] = target: Cholinesterase (Equus caballus, UniProt P81908); assay: Inhibition of equine serum BuChE using DTNB as substrate incubated for 5 mins prior to substrate addition measured after 2 mins by Ellman's method
Sequence of Cholinesterase (P81908 whole entry): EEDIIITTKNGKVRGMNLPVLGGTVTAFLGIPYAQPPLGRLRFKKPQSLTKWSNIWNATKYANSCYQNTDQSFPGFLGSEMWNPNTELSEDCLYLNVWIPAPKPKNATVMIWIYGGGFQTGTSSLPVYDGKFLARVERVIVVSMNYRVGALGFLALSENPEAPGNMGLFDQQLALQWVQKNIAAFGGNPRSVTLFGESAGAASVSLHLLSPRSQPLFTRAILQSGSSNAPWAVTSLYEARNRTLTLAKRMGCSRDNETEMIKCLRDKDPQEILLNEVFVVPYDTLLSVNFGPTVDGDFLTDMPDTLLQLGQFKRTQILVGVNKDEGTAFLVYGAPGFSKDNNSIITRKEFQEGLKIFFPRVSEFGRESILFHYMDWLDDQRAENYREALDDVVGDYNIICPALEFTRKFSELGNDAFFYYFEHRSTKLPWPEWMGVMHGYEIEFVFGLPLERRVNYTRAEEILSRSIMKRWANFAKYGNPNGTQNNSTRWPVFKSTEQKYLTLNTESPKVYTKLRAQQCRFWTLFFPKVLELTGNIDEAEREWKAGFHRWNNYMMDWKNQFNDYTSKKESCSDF

[4] = Metal chelating activity of the compound assessed as reduction of Cu2+-amyloid beta (1 to 42)-complex induced H2O2 production from ascorbate at 800 nM after 30 mins by HRP/Amplex Red assay relative to control; format: physicochemical; parameters: scale not given: the % may be the effect or the level left; conditions: 0.5 h, 0.8 µM
Summary of the method: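 Per well, in phosphate buffer (100 μL): CuCl2 400 nM, Aβ 200 nM, chelator 800 nM (1% v/v DMSO) and sodium ascorbate 10 mM, held 30 min at room temperature. Working solution with Amplex Red and HRP then added for another 30 min at room temperature. Fluorescence ex/em 530/590 nm. At least three measurements.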

[5] = Cytotoxicity against HEK293 cells assessed as cell viability at 10 uM after 48 hrs by MTT assay relative to control; format: cell-based; conditions: human, read-out: Activity
Summary of the method: (§1)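 HEK 293 cells grown in DMEM with 10% FBS and 1% penicillin–streptomycin at 37 °C, 5% CO2. Seeded at 5000 cells/well and cultured 24 h, then exposed 48 h to compound (DMSO stock diluted in complete medium; 0.1–100 μM final), in triplicate. MTT added for 4 h, formazan dissolved in DMSO, absorbance read at 570 nm against 630 nm reference. Mean ± SEM of 3 independent experiments.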

[6] = Cytotoxicity against HEK293 cells assessed as cell viability at 1 uM after 48 hrs by MTT assay relative to control; format: cell-based; conditions: human, read-out: Activity
Summary of the method: as §1

[7] = Cytotoxicity against HEK293 cells assessed as cell viability at 100 uM after 48 hrs by MTT assay relative to control; format: cell-based; conditions: human, read-out: Activity
Summary of the method: as §1

[8] = Metal chelating activity of the compound assessed as reduction of Cu2+-induced amyloid beta (1 to 42) (unknown origin) aggregation at 50 uM after 24 hrs by thioflavin-T-based fluorescence assay relative to control; format: physicochemical
Summary of the method: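 Aβ1–42 was HFIP-treated, dried, and held as DMSO stock. Diluted in […] (pH 6.6) with […]; 25 μM peptide incubated with or without 25 μM Cu2+ and 50 μM compound, 37 °C, 24 h.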

[9] = tested on: HEK293; assay: Cytotoxicity against HEK293 cells assessed as cell viability at 0.1 to 100 uM after 48 hrs by MTT assay relative to control; format: cell-based; conditions: human, hek293, 48 h
Summary of the method: as §1

[10] = Metal chelating activity of the compound assessed as reduction of Cu2+-induced amyloid beta (1 to 42) (unknown origin) aggregation at 50 uM after 24 hrs by transmission electron microscopic analysis; format: physicochemical
Summary of the method: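 Aβ1–42 diluted in 20 mM phosphate buffer (pH 7.4) at 4 °C. Preincubated 2 min with Cu2+ (Aβ and Cu2+ each 25 μM final), then incubated 24 h at 37 °C with or without compound at 50 μM. Samples placed on carbon-coated grids for 2 min at room temperature, stained 2 min with 1% uranyl acetate, and imaged by TEM.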

[11] = Metal chelating activity of the compound assessed as formation of Fe2+-compound complex at 50 uM after 30 mins by UV-vis spectrometry; format: physicochemical; conditions: 0.5 h
Summary of the method: (§2)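 UV absorption scan from 200 to 600 nm of compound in methanol, alone or with CuCl2 or FeSO4. Read after 30 min at room temperature, with compound and metal each at 50 μM final.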

[12] = Cytotoxicity against HEK293 cells assessed as cell viability at 25 uM after 48 hrs by MTT assay relative to control; format: cell-based; conditions: human, read-out: Activity
Summary of the method: as §1

[13] = Cytotoxicity against HEK293 cells assessed as cell viability at 50 uM after 48 hrs by MTT assay relative to control; format: cell-based; conditions: human, read-out: Activity
Summary of the method: as §1

[14] = Cytotoxicity against HEK293 cells assessed as cell viability at 0.1 uM after 48 hrs by MTT assay relative to control; format: cell-based; conditions: human, read-out: Activity
Summary of the method: as §1

[15] = Metal chelating activity of the compound assessed as formation of Cu2+-compound complex at 50 uM after 30 mins by UV-vis spectrometry; format: physicochemical; conditions: 0.5 h
Summary of the method: as §2

Sequence of Amyloid-beta precursor protein (Homo sapiens) (P05067 whole entry): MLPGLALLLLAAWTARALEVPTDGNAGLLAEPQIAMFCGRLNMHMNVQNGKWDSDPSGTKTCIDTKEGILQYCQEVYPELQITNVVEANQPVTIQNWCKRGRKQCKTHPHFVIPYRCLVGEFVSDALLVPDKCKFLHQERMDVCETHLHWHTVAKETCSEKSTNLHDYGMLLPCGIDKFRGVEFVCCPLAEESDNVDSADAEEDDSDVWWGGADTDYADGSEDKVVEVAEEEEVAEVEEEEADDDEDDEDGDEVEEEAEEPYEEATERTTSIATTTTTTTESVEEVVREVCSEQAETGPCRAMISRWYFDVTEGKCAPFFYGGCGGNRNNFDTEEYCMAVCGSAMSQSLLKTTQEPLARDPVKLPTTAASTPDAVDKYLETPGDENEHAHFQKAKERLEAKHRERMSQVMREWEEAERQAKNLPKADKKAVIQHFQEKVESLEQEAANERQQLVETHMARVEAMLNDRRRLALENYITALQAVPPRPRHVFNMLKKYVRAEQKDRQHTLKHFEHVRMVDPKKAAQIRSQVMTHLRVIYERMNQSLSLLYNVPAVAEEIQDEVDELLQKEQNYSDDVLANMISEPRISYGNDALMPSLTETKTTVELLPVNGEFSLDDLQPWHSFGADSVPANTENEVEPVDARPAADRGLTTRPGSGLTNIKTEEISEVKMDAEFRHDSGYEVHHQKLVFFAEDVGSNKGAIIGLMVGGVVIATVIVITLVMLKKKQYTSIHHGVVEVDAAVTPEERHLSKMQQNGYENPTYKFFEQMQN

SMILES | inhibition [1] [%] | pIC50 [2] | pIC50 [3] | also measured
Clc1cc(Cl)cc(/C=C/CSSC/C=C/c2cc(Cl)cc(Cl)c2)c1 | 47.5 | 4.19 | < 4.00 | 
O=C(/C=C/c1ccc(Cl)cc1)SSC(=O)/C=C/c1ccc(Cl)cc1 | 65.6 | 6.29 | 4.45 | 
Brc1ccc(/C=C/CSSC/C=C/c2ccc(Br)cc2)cc1 | 37.5 | 4.68 | 4.14 | 
O=C(/C=C/c1ccc(O)cc1)SSC(=O)/C=C/c1ccc(O)cc1 | 66.4 | 6.68 | 4.61 | 
Oc1ccc(/C=C/CSSC/C=C/c2ccc(O)cc2)cc1 | 53 | 4.91 | 4.20 | 
COc1ccc(/C=C/C(=O)SSC(=O)/C=C/c2ccc(OC)cc2OC)c(OC)c1 | 69 | 6.85 | 4.83 | 
Clc1ccc(/C=C/CSSC/C=C/c2ccc(Cl)cc2)cc1 | 48.2 | 4.43 | 4.03 | 
COc1ccc(/C=C/C(=O)SSC(=O)/C=C/c2ccc(OC)c(OC)c2)cc1OC | 74.2 | 7.25 | 4.87 | Activity [4]: 72%; viability at 48 h, 10 µM [5]: 95.4%; viability at 48 h, 1 µM [6]: 96.1%; viability at 48 h, 100 µM [7]: 88.6%; inhibition (INH) [8]: 80.9%; Activity [9]: Dose-dependent effect; inhibition (INH) [10]: Active; Activity [11]: Active; viability at 48 h, 25 µM [12]: 95.7%; viability at 48 h, 50 µM [13]: 92.8%; viability at 48 h, 0.1 µM [14]: 98.9%; Activity [15]: Active
O=C(/C=C/c1ccc(F)cc1)SSC(=O)/C=C/c1ccc(F)cc1 | 62.4 | 6.35 | 4.49 | 
COc1ccc(/C=C/C(=O)SSC(=O)/C=C/c2ccc(OC)cc2)cc1 | 63.5 | 6.66 | 4.80 | 
COc1ccc(/C=C/CSSC/C=C/c2ccc(OC)cc2)cc1 | 58.5 | 5.08 | 4.23 | 
O=C(/C=C/c1ccc(Br)cc1)SSC(=O)/C=C/c1ccc(Br)cc1 | 52.2 | 6.47 | 4.43 | 
Brc1cccc(/C=C/CSSC/C=C/c2cccc(Br)c2)c1 | 39.4 | 4.63 | 4.12 | 
Fc1cccc(F)c1/C=C/CSSC/C=C/c1c(F)cccc1F | 39.5 | 4.37 | < 4.00 | 
O=C(O)CN(CCN(CC(=O)O)CC(=O)O)CC(=O)O [EDETIC ACID] |  |  |  | Activity [4]: > 80%
COc1cc(/C=C/C(=O)CC(=O)/C=C/c2ccc(O)c(OC)c2)ccc1O [CURCUMIN] |  |  |  | inhibition (INH) [8]: 65.9%
Fc1cccc(/C=C/CSSC/C=C/c2cccc(F)c2)c1 | 44.2 | 4.27 | < 4.00 | 
COc1ccc(/C=C/CSSC/C=C/c2ccc(OC)c(OC)c2)cc1OC | 61.2 | 5.96 | 4.26 | 
O=C(/C=C/c1cccc(Br)c1)SSC(=O)/C=C/c1cccc(Br)c1 | 68.7 | 6.27 | 4.41 | 
COc1cc(/C=C/CSSC/C=C/c2ccc(O)c(OC)c2)ccc1O | 66.9 | 5.84 | 4.24 | 
Clc1cccc(/C=C/CSSC/C=C/c2cccc(Cl)c2)c1 | 52.4 | 4.35 | < 4.00 | 
COc1cc(/C=C/C(=O)SSC(=O)/C=C/c2ccc(O)c(OC)c2)ccc1O | 71.4 | 6.92 | 4.89 | Activity [4]: 62%; viability at 48 h, 10 µM [5]: 94.4%; viability at 48 h, 1 µM [6]: 96.5%; viability at 48 h, 100 µM [7]: 80.9%; inhibition (INH) [8]: 78.5%; Activity [9]: Dose-dependent effect; inhibition (INH) [10]: Active; Activity [11]: Active; viability at 48 h, 25 µM [12]: 92.3%; viability at 48 h, 50 µM [13]: 90.1%; viability at 48 h, 0.1 µM [14]: 97.3%; Activity [15]: Active
Fc1ccccc1/C=C/CSSC/C=C/c1ccccc1F | 33.5 | 4.31 | < 4.00 | 
